Results as given in ChEMBL document CHEMBL3817726, “Chemically Diverse Group I p21-Activated Kinase (PAK) Inhibitors Impart Acute Cardiovascular Toxicity with a Narrow Therapeutic Window” (J Med Chem, 2016).
≈ marks a conversion by molar mass, not a printed value. Calls of active or inactive are those of the source. The rule behind the calls is not given here.

Key:
[1] = molecular target: Serine/threonine-protein kinase PAK 1 (Homo sapiens, UniProt Q13153); assay: Inhibition of human recombinant N-terminal 6-His-tagged PAK1 kinase domain (249 to 545 residues) expressed in Escherichia coli BL21(DE3) assessed as phosphorylation of coumarin labeled FRET peptide substrate at Ser/Thr19 preincubated for 10 mins followed by ATP addition measured after 60 mins by Z'-LYTE assay
Serine/threonine-protein kinase PAK 1, sequence (Q13153 whole entry, the tested form may be a part): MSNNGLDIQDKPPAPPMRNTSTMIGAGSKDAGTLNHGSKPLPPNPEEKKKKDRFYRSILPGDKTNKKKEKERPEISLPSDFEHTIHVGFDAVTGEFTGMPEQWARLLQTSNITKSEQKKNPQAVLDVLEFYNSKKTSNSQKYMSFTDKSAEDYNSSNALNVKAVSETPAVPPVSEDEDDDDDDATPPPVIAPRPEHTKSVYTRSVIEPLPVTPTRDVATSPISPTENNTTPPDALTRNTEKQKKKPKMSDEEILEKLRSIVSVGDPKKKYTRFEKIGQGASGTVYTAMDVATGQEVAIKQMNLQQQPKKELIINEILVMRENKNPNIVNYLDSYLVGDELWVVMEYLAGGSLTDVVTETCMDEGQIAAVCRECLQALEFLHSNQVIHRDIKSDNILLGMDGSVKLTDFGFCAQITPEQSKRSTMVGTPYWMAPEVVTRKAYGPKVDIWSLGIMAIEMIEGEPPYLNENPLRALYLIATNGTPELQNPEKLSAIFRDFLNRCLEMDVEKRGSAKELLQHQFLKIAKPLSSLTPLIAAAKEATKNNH

[2] = species on record: Homo sapiens; assay: Selectivity for human recombinant N-terminal 6-His-tagged PAK1 kinase domain (249 to 545 residues) over LCK (unknown origin)
[3] = molecular target: Serine/threonine-protein kinase PAK 1/PAK 2 (Homo sapiens, UniProt Q13177+Q13153); assay: Inhibition of PAK1/2 in human EBC1 cells assessed as phosphorylation of MEK1 at serine 298 after 2 hrs by HTRF assay; assay type: cell-based
[4] = Lipophilicity, log D of the compound at pH 7.4; assay type: physicochemical; details: buffer
[5] = Kinetic solubility of the compound at pH 7.4; assay type: physicochemical; details: buffer, read-out: Kinetic_solubility
[6] = Apparent permeability across apical to basolateral side in MDCK cells at 10 uM after 60 mins; assay type: ADME, cell-based, Canis lupus familiaris; details: dog
[7] = Efflux ratio of permeability across basolateral to apical side over apical to basolateral side in MDCK cells at 10 uM after 60 mins; assay type: ADME, cell-based, Canis lupus familiaris; details: dog
[8] = molecular target: Serine/threonine-protein kinase PAK 2 (Homo sapiens, UniProt Q13177); assay: Inhibition of human recombinant PAK2 assessed as phosphorylation of coumarin labeled FRET peptide substrate at Ser/Thr19 preincubated for 10 mins followed by ATP addition measured after 60 mins by Z'-LYTE assay
Serine/threonine-protein kinase PAK 2, sequence (Q13177 whole entry): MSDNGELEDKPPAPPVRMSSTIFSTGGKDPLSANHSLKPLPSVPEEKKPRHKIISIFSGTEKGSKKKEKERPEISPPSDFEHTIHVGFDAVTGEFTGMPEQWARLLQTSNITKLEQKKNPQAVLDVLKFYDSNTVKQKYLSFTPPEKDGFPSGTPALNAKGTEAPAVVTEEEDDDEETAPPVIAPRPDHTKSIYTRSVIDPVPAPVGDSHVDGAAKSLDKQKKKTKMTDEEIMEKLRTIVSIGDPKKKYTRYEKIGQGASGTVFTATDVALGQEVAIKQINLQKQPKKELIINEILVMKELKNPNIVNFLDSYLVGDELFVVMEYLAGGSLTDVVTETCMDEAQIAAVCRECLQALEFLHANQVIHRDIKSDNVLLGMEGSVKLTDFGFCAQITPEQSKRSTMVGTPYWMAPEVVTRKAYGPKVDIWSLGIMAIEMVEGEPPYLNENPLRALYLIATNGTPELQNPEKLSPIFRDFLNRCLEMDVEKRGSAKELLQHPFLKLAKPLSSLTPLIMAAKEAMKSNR

[9] = Fraction unbound in mouse plasma at 25 to 150 mg/kg, ip; assay type: ADME, organism-based
[10] = Cmax associated with acute adverse effect in mouse at 25 to 150 mg/kg, ip; assay type: ADME, organism-based; details: in vivo
[11] = test system: Mus musculus; assay: fCmax associated with acute adverse effect in mouse at 25 to 150 mg/kg, ip; assay type: ADME, organism-based; details: in vivo
[12] = Ratio of fCmax associated with acute adverse effect in mouse at 25 to 150 mg/kg, ip to IC50 for PAK1/2-mediated phosphorylation of MEK1 at serine 298 in human EBC1 cells
[13] = test system: Mus musculus; assay: Toxicity in mouse at 100 mg/kg, ip; assay type: organism-based; details: in vivo
[14] = Fraction unbound in mouse plasma at 100 mg/kg, ip; assay type: ADME, organism-based
[15] = Cmax associated with acute adverse effect in mouse at 100 mg/kg, ip; assay type: ADME, organism-based; set-up: dose 100 mg/kg, route intraperitoneal; details: in vivo
Procedure, shortened: (§1)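 Mouse tolerability studies tested multiple doses, given orally or intraperitoneally. Plasma drug concentrations were measured, including at a 15 min time point. The minimum concentration associated with adverse clinical signs or death was taken as the adverse Cmax and was converted to an unbound value.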

[16] = test system: Mus musculus; assay: fCmax associated with acute adverse effect in mouse at 100 mg/kg, ip; assay type: ADME, organism-based; details: in vivo
Procedure, shortened: (§2)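 Mouse tolerability studies at multiple doses, oral or intraperitoneal. Minimum unbound plasma concentration associated with adverse effects (total Cmax converted to unbound) compared with IC50 for inhibition of MEK1 S298 phosphorylation in cells.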

[17] = Ratio of fCmax associated with acute adverse effect in mouse at 100 mg/kg, ip to IC50 for PAK1/2-mediated phosphorylation of MEK1 at serine 298 in human EBC1 cells
[18] = test system: MDR1; assay: Permeability across apical to basolateral side in MDCK cells expressing MDR1; assay type: ADME, cell-based, Canis lupus familiaris; details: dog, read-out: permeability
[19] = Fraction unbound in mouse plasma at 30 to 60 mg/kg, po; assay type: ADME, organism-based
[20] = Cmax associated with acute adverse effect in mouse at 30 to 60 mg/kg, po; assay type: ADME, organism-based; details: in vivo; procedure, shortened: as §1
[21] = test system: Mus musculus; assay: fCmax associated with acute adverse effect in mouse at 30 to 60 mg/kg, po; assay type: ADME, organism-based; details: in vivo; procedure, shortened: as §2
[22] = test system: Mus musculus; assay: In vivo inhibition of PAK1/2 in human NCI-H292 cells xenografted in mouse assessed as phosphorylation of MEK1 at serine 298 at 25 mg/kg, po bid; assay type: functional, organism-based
[23] = test system: NCI-H292; assay: Antitumor activity against human NCI-H292 cells xenografted in mouse assessed as tumor growth inhibition at 25 mg/kg, po bid relative to control; assay type: functional; details: read-out: TGI
[24] = Antitumor activity against human MDA-MB-175 cells xenografted in mouse assessed as tumor growth inhibition at 25 mg/kg, po bid relative to control; assay type: functional; details: read-out: TGI
[25] = molecular target: Voltage-gated inwardly rectifying potassium channel KCNH2 (Homo sapiens, UniProt Q12809); assay: Inhibition of human ERG expressed in mammalian cells treated for 3 mins by automatic parallel patch clamp method; assay type: cell-based; details: 0.05 h
[26] = molecular target: Sodium channel protein type 1 subunit alpha (Homo sapiens) (UniProt P35498); assay: Inhibition of human Nav1.1 assessed as tonic block of sodium current at 1 to 10 uM treated for 3 mins by automatic parallel patch clamp method
[27] = molecular target: Sodium channel protein type 1 subunit alpha (Homo sapiens) (UniProt P35498); assay: Inhibition of human Nav1.1 assessed as phasic block of sodium current at 1 to 10 uM treated for 3 mins by automatic parallel patch clamp method
[28] = molecular target: T1, Sodium channel protein type 5 subunit alpha (Homo sapiens, UniProt Q14524); assay: Inhibition of human Nav1.5 expressed in CHO cells assessed as tonic block of sodium current at 1 to 10 uM treated for 3 mins by automatic parallel patch clamp method; assay type: cell-based; details: 0.05 h
T1 sequence (Q14524 whole entry): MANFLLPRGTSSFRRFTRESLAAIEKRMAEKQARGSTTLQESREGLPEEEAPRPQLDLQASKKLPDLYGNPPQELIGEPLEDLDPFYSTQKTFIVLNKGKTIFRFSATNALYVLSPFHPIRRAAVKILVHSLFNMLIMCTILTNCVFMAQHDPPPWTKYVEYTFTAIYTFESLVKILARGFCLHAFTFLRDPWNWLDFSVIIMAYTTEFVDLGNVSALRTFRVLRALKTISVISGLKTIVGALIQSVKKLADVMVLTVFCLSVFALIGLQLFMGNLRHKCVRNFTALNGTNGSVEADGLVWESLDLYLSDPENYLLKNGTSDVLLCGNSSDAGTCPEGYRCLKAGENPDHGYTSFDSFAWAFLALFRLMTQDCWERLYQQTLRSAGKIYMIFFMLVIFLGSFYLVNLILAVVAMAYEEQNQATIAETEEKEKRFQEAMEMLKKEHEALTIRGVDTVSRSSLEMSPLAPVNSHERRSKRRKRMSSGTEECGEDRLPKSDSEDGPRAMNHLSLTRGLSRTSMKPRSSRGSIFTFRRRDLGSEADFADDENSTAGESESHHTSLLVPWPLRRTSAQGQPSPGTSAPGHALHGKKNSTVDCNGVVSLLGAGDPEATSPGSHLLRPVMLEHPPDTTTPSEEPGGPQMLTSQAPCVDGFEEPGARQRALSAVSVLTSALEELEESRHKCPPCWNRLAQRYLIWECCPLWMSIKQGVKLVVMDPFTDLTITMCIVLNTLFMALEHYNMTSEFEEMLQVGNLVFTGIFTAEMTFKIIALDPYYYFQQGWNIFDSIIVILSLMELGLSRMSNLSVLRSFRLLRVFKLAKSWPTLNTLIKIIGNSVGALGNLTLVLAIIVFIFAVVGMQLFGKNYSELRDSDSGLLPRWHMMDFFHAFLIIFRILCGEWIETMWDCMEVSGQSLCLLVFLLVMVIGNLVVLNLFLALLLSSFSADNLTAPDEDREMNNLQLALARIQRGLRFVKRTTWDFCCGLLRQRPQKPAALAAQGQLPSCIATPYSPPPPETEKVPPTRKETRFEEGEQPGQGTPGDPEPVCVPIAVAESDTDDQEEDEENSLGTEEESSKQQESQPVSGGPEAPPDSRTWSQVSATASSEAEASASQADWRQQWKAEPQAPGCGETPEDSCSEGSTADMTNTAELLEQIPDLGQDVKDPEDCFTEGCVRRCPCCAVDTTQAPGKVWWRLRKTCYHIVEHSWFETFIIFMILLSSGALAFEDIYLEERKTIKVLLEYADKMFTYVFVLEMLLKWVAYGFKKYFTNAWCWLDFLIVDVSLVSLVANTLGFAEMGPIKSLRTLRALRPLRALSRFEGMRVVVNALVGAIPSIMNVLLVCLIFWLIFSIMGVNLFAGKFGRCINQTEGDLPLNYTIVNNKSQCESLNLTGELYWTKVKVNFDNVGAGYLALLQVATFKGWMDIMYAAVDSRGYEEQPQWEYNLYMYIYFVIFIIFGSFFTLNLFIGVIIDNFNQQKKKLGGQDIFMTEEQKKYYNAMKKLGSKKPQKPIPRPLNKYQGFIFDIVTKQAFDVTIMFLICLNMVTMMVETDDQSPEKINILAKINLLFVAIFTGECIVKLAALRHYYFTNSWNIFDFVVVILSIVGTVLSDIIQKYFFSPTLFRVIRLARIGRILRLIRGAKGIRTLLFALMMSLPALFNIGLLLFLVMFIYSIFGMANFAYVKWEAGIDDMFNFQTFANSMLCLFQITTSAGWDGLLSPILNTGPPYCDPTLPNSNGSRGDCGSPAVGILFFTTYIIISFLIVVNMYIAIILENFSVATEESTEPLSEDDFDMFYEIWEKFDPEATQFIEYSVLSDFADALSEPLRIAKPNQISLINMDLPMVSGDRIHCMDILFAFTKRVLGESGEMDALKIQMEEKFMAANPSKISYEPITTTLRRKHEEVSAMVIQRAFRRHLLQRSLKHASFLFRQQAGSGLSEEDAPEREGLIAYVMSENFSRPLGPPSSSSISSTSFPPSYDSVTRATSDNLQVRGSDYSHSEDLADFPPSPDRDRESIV

[29] = molecular target: T1, Sodium channel protein type 5 subunit alpha; assay: Inhibition of human Nav1.5 expressed in CHO cells assessed as phasic block of sodium current at 1 to 10 uM treated for 3 mins by automatic parallel patch clamp method; assay type: cell-based; details: 0.05 h
[30] = molecular target: Voltage-dependent T-type calcium channel subunit alpha-1H (Homo sapiens) (UniProt O95180); assay: Inhibition of human Cav3.2 expressed in HEK293 cells at 1 to 10 uM treated for 3 mins by automatic parallel patch clamp method; assay type: cell-based
[31] = species on record: Homo sapiens; assay: Inhibition of Na+/Ca2+ ATPase (unknown origin) at 30 uM
[32] = test system: Heart; assay: Cardiotoxicity in Langendorff perfused Sprague-Dawley rat heart assessed as increase in coronary perfusion pressure at 1.5 to 15 uM treated for 15 mins; assay type: toxicity, tissue-based; details: 0.25 h
Procedure, shortened: (§3)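 Hearts from Sprague Dawley rats were perfused in a Langendorff preparation and paced via the right atrium at 10-15% above the intrinsic heart rate. Each heart received increasing concentrations of 0, 0.5, 1.5, 5 and 15 µM, for 15 min at each level (n=5). Hemodynamic and electrocardiographic parameters were recorded throughout.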

[33] = test system: Heart; assay: Cardiotoxicity in Langendorff perfused Sprague-Dawley rat heart assessed as decrease in left ventricular developed pressure at 1.5 to 15 uM treated for 15 mins; assay type: toxicity, tissue-based; details: 0.25 h; procedure, shortened: as §3
[34] = test system: Heart; assay: Cardiotoxicity in Langendorff perfused Sprague-Dawley rat heart assessed as loss of 1:1 atrioventricular conduction at 5 to 15 uM treated for 15 mins; assay type: toxicity, tissue-based; details: 0.25 h; procedure, shortened: as §3
[35] = test system: Heart; assay: Cardiotoxicity in Langendorff perfused Sprague-Dawley rat heart assessed as decrease in dP/dt maximum at 1.5 to 15 uM treated for 15 mins; assay type: toxicity, tissue-based; details: 0.25 h; procedure, shortened: as §3
[36] = test system: Heart; assay: Cardiotoxicity in Langendorff perfused Sprague-Dawley rat heart assessed as decrease in dP/dt minimum at 1.5 to 15 uM treated for 15 mins; assay type: toxicity, tissue-based; details: 0.25 h; procedure, shortened: as §3
[37] = test system: Heart; assay: Cardiotoxicity in Langendorff perfused Sprague-Dawley rat heart assessed as decrease in dP/dtmax/P at 40 mmHg at 1.5 to 15 uM treated for 15 mins; assay type: toxicity, tissue-based; details: 0.25 h; procedure, shortened: as §3
[38] = test system: Heart; assay: Cardiotoxicity in Langendorff perfused Sprague-Dawley rat heart assessed as decrease in dP/dtmax/P at 1.5 to 15 uM treated for 15 mins; assay type: toxicity, tissue-based; details: 0.25 h; procedure, shortened: as §3
[39] = test system: Heart; assay: Cardiotoxicity in Langendorff perfused Sprague-Dawley rat heart assessed as increase in left ventricular systolic pressure at 1.5 to 15 uM treated for 15 mins; assay type: toxicity, tissue-based; details: 0.25 h; procedure, shortened: as §3
[40] = test system: Heart; assay: Cardiotoxicity in Langendorff perfused Sprague-Dawley rat heart assessed as increase in left ventricular end diastolic pressure at 1.5 to 15 uM treated for 15 mins; assay type: toxicity, tissue-based; details: 0.25 h; procedure, shortened: as §3
[41] = test system: Heart; assay: Cardiotoxicity in Langendorff perfused Sprague-Dawley rat heart assessed as increase in PR interval at 5 uM treated for 15 mins; assay type: toxicity, tissue-based; details: 0.25 h; procedure, shortened: as §3
[42] = test system: Heart; assay: Cardiotoxicity in Langendorff perfused Sprague-Dawley rat heart assessed as increase in PR interval at 15 uM treated for 15 mins; assay type: toxicity, tissue-based; details: 0.25 h; procedure, shortened: as §3
[43] = test system: Heart; assay: Cardiotoxicity in Langendorff perfused Sprague-Dawley rat heart assessed as ventricular fibrillation at 5 uM treated for 15 mins; assay type: toxicity, tissue-based; details: 0.25 h; procedure, shortened: as §3
[44] = molecular target: Serine/threonine-protein kinase PAK 3 (Homo sapiens) (UniProt O75914); details: 0.1 uM
Serine/threonine-protein kinase PAK 3 (Homo sapiens), sequence (O75914 whole entry, looked up): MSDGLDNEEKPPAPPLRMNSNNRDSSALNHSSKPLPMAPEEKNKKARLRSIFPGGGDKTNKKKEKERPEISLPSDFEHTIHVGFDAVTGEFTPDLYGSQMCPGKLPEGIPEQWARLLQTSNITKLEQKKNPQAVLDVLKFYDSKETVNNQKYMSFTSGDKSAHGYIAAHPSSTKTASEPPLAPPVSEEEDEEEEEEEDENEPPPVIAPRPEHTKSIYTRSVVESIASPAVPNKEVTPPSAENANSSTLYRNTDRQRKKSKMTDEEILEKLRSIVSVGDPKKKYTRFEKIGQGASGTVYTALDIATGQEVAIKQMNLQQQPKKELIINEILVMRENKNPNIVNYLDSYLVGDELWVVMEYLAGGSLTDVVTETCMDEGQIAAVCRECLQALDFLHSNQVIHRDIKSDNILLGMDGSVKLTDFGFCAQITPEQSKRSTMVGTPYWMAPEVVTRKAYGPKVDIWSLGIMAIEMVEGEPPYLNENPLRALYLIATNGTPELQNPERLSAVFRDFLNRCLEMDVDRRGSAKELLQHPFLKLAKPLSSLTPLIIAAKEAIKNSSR

[45] = molecular target: Serine/threonine-protein kinase 25 (Homo sapiens) (UniProt O00506); details: 0.1 uM
Serine/threonine-protein kinase 25 (Homo sapiens), sequence (O00506 whole entry, looked up): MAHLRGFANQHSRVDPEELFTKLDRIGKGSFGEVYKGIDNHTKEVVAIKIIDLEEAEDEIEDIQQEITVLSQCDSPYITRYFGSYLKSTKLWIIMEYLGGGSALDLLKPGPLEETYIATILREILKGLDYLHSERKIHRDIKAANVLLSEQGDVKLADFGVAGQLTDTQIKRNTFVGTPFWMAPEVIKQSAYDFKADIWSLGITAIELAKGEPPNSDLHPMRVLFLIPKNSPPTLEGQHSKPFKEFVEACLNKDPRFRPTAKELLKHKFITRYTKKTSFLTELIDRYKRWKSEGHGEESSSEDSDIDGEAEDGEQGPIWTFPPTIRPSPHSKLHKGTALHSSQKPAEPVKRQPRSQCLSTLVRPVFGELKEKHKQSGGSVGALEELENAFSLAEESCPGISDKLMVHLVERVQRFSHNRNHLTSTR

[46] = molecular target: Serine/threonine-protein kinase 24 (Homo sapiens) (UniProt Q9Y6E0); details: 0.1 uM
[47] = molecular target: Serine/threonine-protein kinase 26 (Homo sapiens) (UniProt Q9P289); details: 0.1 uM
[48] = molecular target: Tyrosine-protein kinase Lck (Homo sapiens) (UniProt P06239); details: 0.1 uM
Tyrosine-protein kinase Lck (Homo sapiens), sequence (P06239 2-509 limits assumed): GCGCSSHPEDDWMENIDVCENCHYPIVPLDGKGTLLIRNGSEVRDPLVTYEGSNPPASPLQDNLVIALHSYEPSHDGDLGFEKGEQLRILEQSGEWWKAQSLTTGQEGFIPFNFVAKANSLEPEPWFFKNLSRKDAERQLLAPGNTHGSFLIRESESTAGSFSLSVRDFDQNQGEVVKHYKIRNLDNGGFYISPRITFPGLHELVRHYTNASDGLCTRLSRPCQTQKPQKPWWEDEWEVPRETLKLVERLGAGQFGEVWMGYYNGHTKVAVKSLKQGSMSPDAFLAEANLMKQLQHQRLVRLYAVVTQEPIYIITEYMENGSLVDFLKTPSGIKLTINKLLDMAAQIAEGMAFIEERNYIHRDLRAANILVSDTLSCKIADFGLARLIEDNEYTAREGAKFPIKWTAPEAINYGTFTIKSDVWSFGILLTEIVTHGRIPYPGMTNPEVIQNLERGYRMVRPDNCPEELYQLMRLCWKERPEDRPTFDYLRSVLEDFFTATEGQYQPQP

[49] = molecular target: 5-hydroxytryptamine receptor 1B (Rattus norvegicus) (UniProt P28564); details: Cerebral cortex, 10 uM
[50] = molecular target: 5-hydroxytryptamine receptor 2A (Homo sapiens) (UniProt P28223); details: HEK293, 10 uM
[51] = molecular target: 5-hydroxytryptamine receptor 2B (Homo sapiens) (UniProt P41595); details: CHO, 10 uM
5-hydroxytryptamine receptor 2B (Homo sapiens), sequence (P41595 whole entry): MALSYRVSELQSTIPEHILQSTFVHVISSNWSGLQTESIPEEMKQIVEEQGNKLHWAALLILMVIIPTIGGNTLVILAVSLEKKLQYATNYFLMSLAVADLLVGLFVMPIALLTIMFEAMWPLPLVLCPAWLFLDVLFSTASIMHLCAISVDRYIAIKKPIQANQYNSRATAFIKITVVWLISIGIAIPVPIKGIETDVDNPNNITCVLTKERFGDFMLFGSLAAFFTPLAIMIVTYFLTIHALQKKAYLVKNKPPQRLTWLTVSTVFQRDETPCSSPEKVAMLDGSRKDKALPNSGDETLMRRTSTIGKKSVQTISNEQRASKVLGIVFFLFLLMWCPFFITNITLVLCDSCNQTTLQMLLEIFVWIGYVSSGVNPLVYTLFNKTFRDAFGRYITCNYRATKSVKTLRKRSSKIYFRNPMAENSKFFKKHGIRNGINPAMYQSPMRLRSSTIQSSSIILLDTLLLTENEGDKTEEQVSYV

[52] = molecular target: 5-hydroxytryptamine receptor 4 (Homo sapiens) (UniProt Q13639); details: CHO, 10 uM
[53] = species on record: Rattus norvegicus; details: Cerebral cortex, 10 uM
[54] = molecular target: Sodium/potassium-transporting ATPase (Homo sapiens) (UniProt P05023+P14415+P05026+P50993+P54709+P13637+Q13733+P54710); details: 30 uM

## CCn1c(=O)c(-c2ccc(-n3cccc(C)c3=O)cc2Cl)cc2cnc(NC3COC3)nc21
[1]
  Ki: 6.3 nM
[2]
  Selectivity ratio: 123
[3]
  IC50: 150 nM
[4]
  logD: 2.5
[5]
  solubility kinetic: 2.6 µM (≈ 1.21 µg/mL)
[6]
  Papp A→B at 1 h, 10 µM: 37 ×10⁻⁶ cm/s
[7]
  efflux ratio at 1 h, 10 µM: 0.4
[8]
  Ki: 21 nM
[9]
  fraction unbound: 0.006
[10]
  Cmax: 41 µM
[11]
  fCmax: 0.24 µM
[12]
  Ratio: 1

## CCc1cccn(-c2ccc(-c3cc4cnc(NC)nc4n(C[C@H]4CNCCO4)c3=O)c(Cl)c2)c1=O
[13]
  Activity: Toxic
[1]
  Ki: 11 nM
[3]
  IC50: 240 nM
[8]
  Ki: 9.5 nM
[14]
  fraction unbound: 0.027
[15]
  Cmax: 28 µM
[16]
  fCmax: 0.76 µM
[17]
  Ratio: 1

## CNc1ncc2cc(-c3ccc(-c4cccc(C)n4)cc3Cl)c(=O)n(C[C@H]3OC[C@H](N)CO3)c2n1
[18]
  Papp A→B: 0.3 ×10⁻⁶ cm/s
[19]
  fraction unbound: 0.003
[20]
  Cmax: 55 µM
[21]
  fCmax: 0.16 µM
[22]
  inhibition: Active
[23]
  inhibition in vivo at 25 mg/kg: 60%
[24]
  inhibition in vivo at 25 mg/kg: 60%
[25]
  inhibition (INH): Not Active
[26]
  inhibition: inactive
[27]
  inhibition: inactive
[28]
  inhibition (INH): Not Active
[29]
  inhibition (INH): Not Active
[30]
  inhibition: inactive
[31]
  inhibition: inactive
[32]
  Activity: 64%
[33]
  Activity: Toxic
[34]
  Activity: Toxic
[35]
  Activity: Toxic
[36]
  Activity: Toxic
[37]
  Activity: Toxic
[38]
  Activity: Toxic
[39]
  Activity: Toxic
[40]
  Activity: Toxic
[41]
  Activity: 37%
[42]
  Activity: 34%
[43]
  Activity: Toxic
[44]
  inhibition: > 75%
[45]
  inhibition: > 75%
[46]
  inhibition: > 75%
[47]
  inhibition: > 75%
[48]
  inhibition: > 75%
[49]
  inhibition: > 75%
[50]
  inhibition: > 75%
[51]
  inhibition: > 75%
[52]
  inhibition: > 75%
[53]
  inhibition: > 75%
[54]
  inhibition: inactive
